Experiments:
Assay type in all cases: functional
Details in all cases: read-out: DIZ
Escherichia coli [1] = test: Antimicrobial activity against Escherichia coli RCMB 103001 at 5 mg/ml by agar diffusion technique
Method in brief: (§1)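 Agar well diffusion. Test compounds and reference standard drugs were diluted to 5.0, 2.5 and 1.0 mg/mL and applied to 0.6 cm wells. Inhibition zone beyond the control was scored as 0 (no inhibition), + (0.1–0.5 cm), ++ (0.6–1.0 cm) or +++ (1.0–1.5 cm).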

Penicillium italicum [2] = test: Antimicrobial activity against Penicillium italicum RCMB 001018 at 1 mg/ml by agar diffusion technique; method in brief: as §1
Staphylococcus aureus [3] = test: Antimicrobial activity against Staphylococcus aureus RCMB 106001 at 1 mg/ml by agar diffusion technique; method in brief: as §1
Candida albicans [4] = test: Antimicrobial activity against Candida albicans RCMB 005003 at 5 mg/ml by agar diffusion technique; method in brief: as §1
Staphylococcus aureus [5] = test: Antimicrobial activity against Staphylococcus aureus RCMB 106001 at 2.5 mg/ml by agar diffusion technique; method in brief: as §1
Pseudomonas aeruginosa [6] = test: Antimicrobial activity against Pseudomonas aeruginosa RCMB 102002 at 1 mg/ml by agar diffusion technique; method in brief: as §1
Aspergillus fumigatus [7] = test: Antimicrobial activity against Aspergillus fumigatus RCMB 002008 at 2.5 mg/ml by agar diffusion technique; method in brief: as §1
[8] = test system: Syncephalastrum racemosum; test: Antimicrobial activity against Syncephalastrum racemosum RCMB 016001 at 2.5 mg/ml by agar diffusion technique; method in brief: as §1
Escherichia coli [9] = test: Antimicrobial activity against Escherichia coli RCMB 103001 at 2.5 mg/ml by agar diffusion technique; method in brief: as §1
Pseudomonas aeruginosa [10] = test: Antimicrobial activity against Pseudomonas aeruginosa RCMB 102002 at 2.5 mg/ml by agar diffusion technique; method in brief: as §1
Penicillium italicum [11] = test: Antimicrobial activity against Penicillium italicum RCMB 001018 at 2.5 mg/ml by agar diffusion technique; method in brief: as §1
Bacillus subtilis [12] = test: Antimicrobial activity against Bacillus subtilis RCMB 101001 at 2.5 mg/ml by agar diffusion technique; method in brief: as §1
Candida albicans [13] = test: Antimicrobial activity against Candida albicans RCMB 005003 at 1 mg/ml by agar diffusion technique; method in brief: as §1
Pseudomonas aeruginosa [14] = test: Antimicrobial activity against Pseudomonas aeruginosa RCMB 102002 at 5 mg/ml by agar diffusion technique; method in brief: as §1
Bacillus subtilis [15] = test: Antimicrobial activity against Bacillus subtilis RCMB 101001 at 5 mg/ml by agar diffusion technique; method in brief: as §1
Aspergillus fumigatus [16] = test: Antimicrobial activity against Aspergillus fumigatus RCMB 002008 at 1 mg/ml by agar diffusion technique; method in brief: as §1
Aspergillus fumigatus [17] = test: Antimicrobial activity against Aspergillus fumigatus RCMB 002008 at 5 mg/ml by agar diffusion technique; method in brief: as §1
Candida albicans [18] = test: Antimicrobial activity against Candida albicans RCMB 005003 at 2.5 mg/ml by agar diffusion technique; method in brief: as §1
Bacillus subtilis [19] = test: Antimicrobial activity against Bacillus subtilis RCMB 101001 at 1 mg/ml by agar diffusion technique; method in brief: as §1
Escherichia coli [20] = test: Antimicrobial activity against Escherichia coli RCMB 103001 at 1 mg/ml by agar diffusion technique; method in brief: as §1
Staphylococcus aureus [21] = test: Antimicrobial activity against Staphylococcus aureus RCMB 106001 at 5 mg/ml by agar diffusion technique; method in brief: as §1
Penicillium italicum [22] = test: Antimicrobial activity against Penicillium italicum RCMB 001018 at 5 mg/ml by agar diffusion technique; method in brief: as §1
[23] = test system: Syncephalastrum racemosum; test: Antimicrobial activity against Syncephalastrum racemosum RCMB 016001 at 1 mg/ml by agar diffusion technique; method in brief: as §1
[24] = test system: Syncephalastrum racemosum; test: Antimicrobial activity against Syncephalastrum racemosum RCMB 016001 at 5 mg/ml by agar diffusion technique; method in brief: as §1

Compound | zone of inhibition at 5000 µg/mL (Escherichia coli [1]) [mm] | zone of inhibition at 1000 µg/mL (Penicillium italicum [2]) [mm] | zone of inhibition at 1000 µg/mL (Staphylococcus aureus [3]) [mm] | zone of inhibition at 5000 µg/mL (Candida albicans [4]) [mm] | zone of inhibition at 2500 µg/mL (Staphylococcus aureus [5]) [mm] | zone of inhibition at 1000 µg/mL (Pseudomonas aeruginosa [6]) [mm] | zone of inhibition at 2500 µg/mL (Aspergillus fumigatus [7]) [mm] | zone of inhibition at 2500 µg/mL [8] [mm] | zone of inhibition at 2500 µg/mL (Escherichia coli [9]) [mm] | zone of inhibition at 2500 µg/mL (Pseudomonas aeruginosa [10]) [mm] | zone of inhibition at 2500 µg/mL (Penicillium italicum [11]) [mm] | zone of inhibition at 2500 µg/mL (Bacillus subtilis [12]) [mm] | zone of inhibition at 1000 µg/mL (Candida albicans [13]) [mm] | zone of inhibition at 5000 µg/mL (Pseudomonas aeruginosa [14]) [mm] | zone of inhibition at 5000 µg/mL (Bacillus subtilis [15]) [mm] | zone of inhibition at 1000 µg/mL (Aspergillus fumigatus [16]) [mm] | zone of inhibition at 5000 µg/mL (Aspergillus fumigatus [17]) [mm] | zone of inhibition at 2500 µg/mL (Candida albicans [18]) [mm] | zone of inhibition at 1000 µg/mL (Bacillus subtilis [19]) [mm] | zone of inhibition at 1000 µg/mL (Escherichia coli [20]) [mm] | further results
OC1COc2ccccc2/C=N\n2c(nnc2-c2cccnc2)SCCCCSc2nnc(-c3cccnc3)n2/N=C\c2ccccc2OC1 | 0 | 0 | 0 | 0 | 0 | 0 | 0 | 0 | 0 | 0 | 0 | 1 | 0 | 0 | 1 | 0 | 0 | 0 | 1 | 0 | zone of inhibition at 5000 µg/mL (Staphylococcus aureus [21]): 1 mm; zone of inhibition at 5000 µg/mL (Penicillium italicum [22]): 0 mm; zone of inhibition at 1000 µg/mL [23]: 0 mm; zone of inhibition at 5000 µg/mL [24]: 0 mm
Nn1c(SCCSc2nnc(-c3cccnc3)n2N)nnc1-c1cccnc1 | 1 | 0 | 0 | 1 | 0 | 0 | 0 | 0 | 0 | 0 | 1 | 0 | 1 | 0 | 0 | 0 | 0 | 1 | 0 | 0 | zone of inhibition at 5000 µg/mL (Staphylococcus aureus [21]): 1 mm; zone of inhibition at 5000 µg/mL (Penicillium italicum [22]): 1 mm; zone of inhibition at 1000 µg/mL [23]: 0 mm; zone of inhibition at 5000 µg/mL [24]: 0 mm
S=c1[nH]nc(-c2cccnc2)n1/N=C\c1ccccc1OCCCOc1ccccc1/C=N\n1c(-c2cccnc2)n[nH]c1=S | 0 | 0 | 0 | 0 | 1 | 0 | 0 | 1 | 0 | 0 | 0 | 1 | 0 | 0 | 1 | 0 | 0 | 0 | 1 | 0 | zone of inhibition at 5000 µg/mL (Staphylococcus aureus [21]): 1 mm; zone of inhibition at 5000 µg/mL (Penicillium italicum [22]): 0 mm; zone of inhibition at 1000 µg/mL [23]: 0 mm; zone of inhibition at 5000 µg/mL [24]: 1 mm
C1=N\n2c(nnc2-c2cccnc2)SCCCCSc2nnc(-c3cccnc3)n2/N=C\c2ccccc2OCCOCCOCCOc2ccccc2/1 | 1 | 0 | 0 | 0 | 0 | 0 | 0 | 0 | 1 | 1 | 0 | 0 | 0 | 1 | 0 | 0 | 0 | 0 | 0 | 0 | zone of inhibition at 5000 µg/mL (Staphylococcus aureus [21]): 1 mm; zone of inhibition at 5000 µg/mL (Penicillium italicum [22]): 0 mm; zone of inhibition at 1000 µg/mL [23]: 0 mm; zone of inhibition at 5000 µg/mL [24]: 1 mm
S=c1[nH]nc(-c2cccnc2)n1/N=C\c1ccccc1OCCOCCOc1ccccc1/C=N\n1c(-c2cccnc2)n[nH]c1=S | 0 | 1 | 0 | 0 | 0 | 0 | 1 | 0 | 0 | 0 | 1 | 1 | 0 | 0 | 1 | 0 | 1 | 0 | 1 | 0 | zone of inhibition at 5000 µg/mL (Staphylococcus aureus [21]): 0 mm; zone of inhibition at 5000 µg/mL (Penicillium italicum [22]): 1 mm; zone of inhibition at 1000 µg/mL [23]: 0 mm; zone of inhibition at 5000 µg/mL [24]: 1 mm
OC1COc2ccccc2CNn2c(nnc2-c2cccnc2)SCCCSc2nnc(-c3cccnc3)n2NCc2ccccc2OC1 | 0 | 0 | 0 | 0 | 0 | 0 | 0 | 0 | 0 | 0 | 0 | 6 | 0 | 0 | 6 | 0 | 0 | 0 | 1 | 0 | zone of inhibition at 5000 µg/mL (Staphylococcus aureus [21]): 0 mm; zone of inhibition at 5000 µg/mL (Penicillium italicum [22]): 0 mm; zone of inhibition at 1000 µg/mL [23]: 0 mm; zone of inhibition at 5000 µg/mL [24]: 0 mm
O=C(N[C@H](CO)[C@H](O)c1ccc([N+](=O)[O-])cc1)C(Cl)Cl [CHLORAMPHENICOL] | 6 | 6 | 6 | 6 | 6 | 6 | 10 | 10 | 6 | 10 | 10 | 10 | 6 | 10 | 10 | 6 | 10 | 6 | 6 | 6 | zone of inhibition at 5000 µg/mL (Staphylococcus aureus [21]): 6 mm; zone of inhibition at 5000 µg/mL (Penicillium italicum [22]): 10 mm; zone of inhibition at 1000 µg/mL [23]: 10 mm; zone of inhibition at 5000 µg/mL [24]: 10 mm

Source: ChEMBL document CHEMBL1629465, “Efficient synthesis of novel 1,2,4-triazole fused acyclic and 21-28 membered macrocyclic and/or lariat macrocyclic oxaazathia crown compounds with potential antimicrobial activity” (2010)
